Measured values taken from ChEMBL document CHEMBL1275391, “Design, synthesis, and preclinical evaluation of new 5,6- (or 6,7-) disubstituted-2-(fluorophenyl)quinolin-4-one derivatives as potent antitumor agents” (J Med Chem, 2010).

Legend:
SK-MEL-5 = test: Growth inhibition of human SK-MEL-5 cells; format: functional
SF-539 = test: Growth inhibition of human SF539 cells; format: functional
HL-60 = test: Cytotoxicity against human HL60 cells after 48 hrs by MTT assay; format: functional, cell-based; conditions: HL-60, 48 h
Method in brief: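 Cells exposed to a range of compound concentrations for 48 h, washed once with PBS, then incubated with MTT for 2 h. Formazan dissolved in DMSO and absorbance read at 570 nm. IC50 taken as the concentration giving 50% inhibition of proliferation.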

LOX IMVI = test: Growth inhibition of human LOXIMVI cells; format: functional
NCI-H522 = test: Growth inhibition of human NCI-H522 cells; format: functional
IGROV-1 = test: Growth inhibition of human IGROV1 cells; format: functional
Malme-3M = test: Growth inhibition of human MALME-3M cells; format: functional
TK-10 = test: Growth inhibition of human TK10 cells; format: functional
HOP-62 = test: Growth inhibition of human HOP62 cells; format: functional
COLO 205 = test: Growth inhibition of human COLO205 cells; format: functional
HCC 2998 = test: Growth inhibition of human HCC2998 cells; format: functional
SK-OV-3 = test: Growth inhibition of human SKOV3 cells; format: functional
SK-MEL-2 = test: Growth inhibition of human SK-MEL-2 cells; format: functional
SN12C = test: Growth inhibition of human SN12C cells; format: functional
UACC-257 = test: Growth inhibition of human UACC257 cells; format: functional
SF-295 = test: Growth inhibition of human SF295 cells; format: functional
HT-29 = test: Growth inhibition of human HT-29 cells; format: functional
OVCAR-4 = test: Growth inhibition of human OVCAR4 cells; format: functional
HCT-15 = test: Growth inhibition of human HCT15 cells; format: functional
HL-60(TB) = test: Growth inhibition of human HL-60(TB) cells; format: functional
CYP1A2 = CYP1A2 (Homo sapiens, UniProt P05177); test: Inhibition of human CYP1A2 at 10 uM; format: ADME
T47D = test: Growth inhibition of human T47D cells; format: functional
NCI-H226 = test: Growth inhibition of human NCI-H226 cells; format: functional
M14 = test: Growth inhibition of human M14 cells; format: functional
EKVX = test: Growth inhibition of human EKVX cells; format: functional
UO-31 = test: Growth inhibition of human UO31 cells; format: functional
OVCAR-3 = test: Growth inhibition of human OVCAR-3 cells; format: functional
[1] = read-out: pLC50 (the source's name) (converted)

Sequence of CYP1A2 (P05177 whole entry): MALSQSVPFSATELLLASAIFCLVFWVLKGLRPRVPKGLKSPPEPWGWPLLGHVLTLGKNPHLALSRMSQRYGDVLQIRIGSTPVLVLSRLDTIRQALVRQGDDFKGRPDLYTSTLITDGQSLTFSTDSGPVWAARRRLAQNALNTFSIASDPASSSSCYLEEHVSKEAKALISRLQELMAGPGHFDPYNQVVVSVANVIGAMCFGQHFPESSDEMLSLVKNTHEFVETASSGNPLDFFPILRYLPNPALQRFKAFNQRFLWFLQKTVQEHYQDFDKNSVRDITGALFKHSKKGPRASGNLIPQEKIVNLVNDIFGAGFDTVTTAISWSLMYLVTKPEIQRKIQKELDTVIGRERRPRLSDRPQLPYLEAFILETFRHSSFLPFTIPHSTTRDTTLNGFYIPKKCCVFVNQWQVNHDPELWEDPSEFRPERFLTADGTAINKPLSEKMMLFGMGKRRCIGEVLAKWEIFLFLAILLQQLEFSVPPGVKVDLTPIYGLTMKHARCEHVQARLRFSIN

`COc1ccc2[nH]c(-c3cccc(F)c3)cc(=O)c2c1O` showed a GI50 (SK-MEL-5) of 29.5 nM, a CC50 (SK-MEL-5; [1]) of 18200 nM and a TGI (SK-MEL-5; read-out: pTGI (converted)) of 200 nM. For the same molecule, the GI50 (SF-539) was 26.3 nM, the CC50 (SF-539; [1]) was 18600 nM and the TGI (SF-539; read-out: pTGI (converted)) was 97.7 nM. For the same molecule, the IC50 (HL-60) was 30 nM, the GI50 (LOX IMVI) was 91.2 nM and the CC50 (LOX IMVI; [1]) was over 100000 nM. The TGI (LOX IMVI; read-out: pTGI (converted)) was 57500 nM, the GI50 (NCI-H522) was 14.4 nM and the CC50 (NCI-H522; [1]) was 97.7 nM. For the same molecule, the TGI (NCI-H522; read-out: pTGI (converted)) was 38 nM, the GI50 (IGROV-1) was 26.9 nM and the TGI (IGROV-1; read-out: pTGI (converted)) was 93.3 nM. For the same molecule, the CC50 (Malme-3M; [1]) was over 100000 nM, the TGI (Malme-3M; read-out: pTGI (converted)) was 52500 nM and the GI50 (TK-10) was 1780 nM. The CC50 (TK-10; [1]) was over 100000 nM, the TGI (TK-10; read-out: pTGI (converted)) was 67600 nM and the GI50 (HOP-62) was 50.1 nM. It also gave a CC50 (HOP-62; [1]) of 42700 nM, a TGI (HOP-62; read-out: pTGI (converted)) of 14500 nM and a GI50 (COLO 205) of 25.1 nM. The CC50 (COLO 205; [1]) was 832 nM, the TGI (COLO 205; read-out: pTGI (converted)) was 66.1 nM and the GI50 (HCC 2998) was 32.4 nM. It also gave a CC50 (HCC 2998; [1]) of 16200 nM, a TGI (HCC 2998; read-out: pTGI (converted)) of 66.1 nM and a GI50 (SK-OV-3) of 35.5 nM. For the same molecule, the CC50 (SK-OV-3; [1]) was 37200 nM, the TGI (SK-OV-3; read-out: pTGI (converted)) was 10700 nM and the GI50 (SK-MEL-2) was 72.4 nM. The CC50 (SK-MEL-2; [1]) was 77600 nM, the TGI (SK-MEL-2; read-out: pTGI (converted)) was 15800 nM and the GI50 (SN12C) was 61.7 nM. For the same molecule, the CC50 (SN12C; [1]) was over 100000 nM, the TGI (SN12C; read-out: pTGI (converted)) was 38000 nM and the GI50 (UACC-257) was 33.9 nM. It also gave a CC50 (UACC-257; [1]) of over 100000 nM, a TGI (UACC-257; read-out: pTGI) of over 100000 nM and a GI50 (SF-295) of 25.7 nM. It also gave a CC50 (SF-295; [1]) of 53700 nM, a TGI (SF-295; read-out: pTGI (converted)) of 10500 nM and a GI50 (HT-29) of 28.8 nM. It also gave a CC50 (HT-29; [1]) of 15500 nM, a TGI (HT-29; read-out: pTGI (converted)) of 75.9 nM and a GI50 (OVCAR-4) of 43.6 nM. It also gave a CC50 (OVCAR-4; [1]) of over 100000 nM, a TGI (OVCAR-4; read-out: pTGI (converted)) of 9120 nM and a GI50 (HCT-15) of 35.5 nM. It also gave a CC50 (HCT-15; [1]) of over 100000 nM, a TGI (HCT-15; read-out: pTGI (converted)) of 14800 nM and a GI50 (HL-60(TB)) of 22.4 nM. For the same molecule, the CC50 (HL-60(TB); [1]) was over 100000 nM, the TGI (HL-60(TB); read-out: pTGI (converted)) was 63.1 nM and the inhibition at 10 µM (CYP1A2) was 85%. For the same molecule, the GI50 (T47D) was 28.2 nM, the CC50 (T47D; [1]) was 87100 nM and the GI50 (NCI-H226) was 1820 nM. It also gave a CC50 (NCI-H226; [1]) of over 100000 nM, a TGI (NCI-H226; read-out: pTGI (converted)) of 31600 nM and a GI50 (M14) of 19.1 nM. The CC50 (M14; [1]) was 70800 nM, the GI50 (EKVX) was 45.7 nM and the CC50 (EKVX; [1]) was over 100000 nM. The TGI (EKVX; read-out: pTGI) was over 100000 nM, the GI50 (UO-31) was 51.3 nM and the CC50 (UO-31; [1]) was 39800 nM. It also gave a TGI (UO-31; read-out: pTGI (converted)) of 10200 nM, a GI50 (OVCAR-3) of 19.1 nM and a CC50 (OVCAR-3; [1]) of 30200 nM. For the same molecule, the TGI (OVCAR-3; read-out: pTGI (converted)) was 40.7 nM.
